The list is not random: actives were taken first. Their share in the collection is about 1.7%.
PP5 inh = blocks human protein phosphatase 5 activity; purified PP5c, OMFP substrate fluorescence; inhibition, % at 6.7 µM; 320,000 compounds, 0.18% hits; AID 1987;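 active means inhibition above the campaign's mean inhibition across all tested compounds plus 3 SD, cut at about 9.5% in these data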;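 further: 0% = DMSO only and 100% = 100 µM cantharidin control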
ZTA counter = ZTA (EBV) inhibition in EBNA-1 counter-screen; P03206; ZTA-DNA binding, fluorescence polarization; inhibition, % at 11 µM; 320,000 compounds, 0.15% hits; AID 2234; in the data active means inhibition above about 33%
Target sequence (P03206 whole entry, looked up): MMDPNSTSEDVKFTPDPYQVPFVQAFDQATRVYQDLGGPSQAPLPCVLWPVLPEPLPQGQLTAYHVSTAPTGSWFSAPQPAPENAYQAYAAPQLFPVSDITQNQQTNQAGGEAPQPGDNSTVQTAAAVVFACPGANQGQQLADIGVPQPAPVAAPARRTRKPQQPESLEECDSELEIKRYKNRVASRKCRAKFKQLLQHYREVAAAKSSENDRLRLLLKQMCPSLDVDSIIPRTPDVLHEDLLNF
HCV core dimer = blocks dimerization of HCV core protein; TR-FRET GST/Flag-core106 dimerization, 1536-well; inhibition, % at 5 µM; AID 1899; 300,000 compounds, 0.33% hits;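 active means inhibition above the mean of all tested compounds plus 3 SD, set per screening campaign, cut at about 45% in these data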
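System: GST-tagged and Flag-tagged HCV core protein residues 1-106 / Input: core106 proteins, GST 13.5 nM and Flag 17 nM / Buffer or medium: KF-containing HEPES buffer, pH 7.45, DTT, CHAPS, BSA / Probe or stimulus: Eu-anti-GST and XL665-anti-Flag labelled anti-tag antibodies / Schedule: 4 h, 22.5 °C incubation / Technique: TR-FRET 671 and 617 nm emission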
PP1 counter = counter-screen for PP5 inhibitors: inhibitors of human PP1-alpha; purified PP1alpha, OMFP fluorescence; P62136; inhibition, % at 6.7 µM; 320,000 compounds, 0.9% hits;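 active means inhibition above the mean inhibition of all tested compounds plus 3 SD, computed separately for each screening campaign, cut at about 15% in these data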
Target sequence (P62136 whole entry, looked up): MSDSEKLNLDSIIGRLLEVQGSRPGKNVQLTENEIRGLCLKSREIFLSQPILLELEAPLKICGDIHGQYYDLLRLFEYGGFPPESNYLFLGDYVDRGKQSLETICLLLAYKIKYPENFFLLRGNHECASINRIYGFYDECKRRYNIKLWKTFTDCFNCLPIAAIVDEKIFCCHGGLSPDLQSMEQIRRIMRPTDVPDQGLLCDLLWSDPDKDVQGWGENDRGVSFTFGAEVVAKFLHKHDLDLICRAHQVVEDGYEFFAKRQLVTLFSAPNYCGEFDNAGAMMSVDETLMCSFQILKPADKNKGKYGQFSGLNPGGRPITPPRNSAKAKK
EBNA-1 inh = blocks EBNA-1 binding to DNA; inhibition, % at 14.8 µM; 300,000 compounds, 0.34% hits; AID 1950; EBNA-1 DNA binding, fluorescence polarization; in the data active means inhibition above about 28%
* marks the source's active call; other numbers are inactive results; nt = no result shown.

SMILES	PP5 inh	ZTA counter	HCV core dimer	PP1 counter	EBNA-1 inh
Cc1nnc2ccc(-c3ccc(NC(=O)Cc4cccs4)cc3)nn12	0.3	14.7	55.7*	2.4	-1.0
Cc1ccccc1NC(C)C(=O)N/N=C/c1c[nH]c2ccccc12 (stereo not given)	4.0	-7.5	-0.3	1.9	-4.9
NC(Cc1ccc(O)c([N+](=O)[O-])c1)C(=O)O (stereo not given)	-5.1	-5.7	6.1	-1.8	-12.5
Cc1ccc(C2C(C=Nc3c(C)n(C)n(-c4ccccc4)c3=O)=C(c3ccccc3)Oc3ccccc32)cc1 (stereo not given)	4.1	-10.6	46.4*	6.8	-6.3
Oc1ccc(/C=N/Nc2cc(N3CCOCC3)nc(N3CCOCC3)n2)cc1O	2.9	10.8	-18.9	-0.4	-1.5
Cc1ccc2c(c1)C(=O)C(=O)N2CCCOc1ccccc1C	2.1	8.1	5.5	15.4*	8.5
COc1cccc(/C=C/C(=O)OCC(=O)Nc2cccc(S(=O)(=O)N3CCOCC3)c2)c1OC	-0.5	3.1	3.9	-1.3	5.6
CC(=O)Cn1nnc2sc3c(c2c1=O)CCC(C(C)(C)C)C3 (stereo not given)	1.6	-0.6	2.9	1.1	-1.6
CC(Oc1cccc(Cl)c1)C(=O)Nc1ccc(S(=O)(=O)N(C)C2CCN(C)CC2)cc1 (stereo not given)	-0.3	-7.8	nt	-1.2	nt
O=C(N/N=C/c1ccc(N2CCCC2)c([N+](=O)[O-])c1)c1cccnc1	0.8	7.2	-9.1	-0.3	-0.2
COc1cccc(NC(=O)CN(C)C(=O)c2cc(-c3ccc(C)o3)nc3ccccc23)c1	3.0	13.7	nt	1.8	nt
CCN(CC)S(=O)(=O)c1ccc(NC(=O)Nc2cccc(C(F)(F)F)c2)cc1	8.5	-7.2	0.9	5.9	-9.3
CCOC(=O)CC(=O)CSc1nc(-c2ccccc2)cc(-c2ccccc2)c1C#N	0.6	-3.7	-15.9	16.7*	7.5
N/C(=N\N=C/c1ccc(F)cc1)N/N=C\c1ccc(F)cc1	4.7	-17.3	-12.9	16.4*	-2.5
COc1ccc(C2=NC(=O)/C(=C\c3cc(OC)c(OC)c(OC)c3)O2)cc1	-0.1	-3.9	-0.5	-1.5	16.7
O=C(c1cc2sccc2n1Cc1ccccc1)N1CCN(c2nc3ccccc3s2)CC1	1.7	7.5	6.4	15.3*	-5.6
CN(C)C(=O)C1Cc2ccccc2CN1S(=O)(=O)c1ccc(F)cc1 (stereo not given)	-0.9	9.8	-1.5	-1.3	-11.8
O=[N+]([O-])c1ccc(-c2c[nH]c(=S)[nH]2)cc1	-0.6	5.5	53.2*	0.5	1.3
O=C(CSc1ncnc2ccccc12)Nc1cc(S(=O)(=O)N2CCCCC2)ccc1Cl	2.3	-0.1	28.6	15.6*	5.3
CCOC(=O)c1sc(NC(=O)Cn2nnc3sc4c(c3c2=O)CCC(C(C)(C)C)C4)nc1C (stereo not given)	1.8	-20.1	46.1*	3.8	-10.1
COCCn1c(N)c(S(=O)(=O)c2cccs2)c2nc3ccccc3nc21	5.9	-14.3	-26.1	-9.3	-13.1
O=C(NC1CCN(Cc2ccccc2)CC1)C1CCN(S(=O)(=O)c2cccc([N+](=O)[O-])c2)CC1	-0.6	-3.6	-6.1	1.1	-8.3
C=CCc1cccc2cc(C(=O)Nc3ccc(S(=O)(=O)Nc4nnc(CC)s4)cc3)c(=O)oc12	1.7	2.5	16.9	0.0	14.0
CC[N+](C)(C)CC/C=C1/c2ccccc2Sc2ccc(Cl)cc21	-0.2	4.7	-3.2	-0.7	-6.2
Cc1ccc(C(=O)C2=C(O)C(=O)N(Cc3cccnc3)C2c2ccc(OC(C)C)cc2)o1 (stereo not given)	-0.5	-0.8	-0.8	19.9*	5.0
SMILES	PP5 inh	ZTA counter	HCV core dimer	PP1 counter	EBNA-1 inh
Cc1cccc(N=C2NC(=O)/C(=C/C=C/c3ccco3)S2)c1C	-0.3	14.5	58.6*	6.0	1.3
CN(C(=O)c1cccc(Br)c1)C1CCS(=O)(=O)C1 (stereo not given)	0.0	-4.4	-2.2	-1.8	-11.0
CC1CC(=O)N(CC(=O)Nc2ccccc2F)c2ccccc2S1(=O)=O (stereo not given)	-1.2	10.0	1.8	-3.6	-5.6
O=c1c2c(nc3c(-c4cccc5ccccc45)c[nH]n13)CCC2	-1.6	2.5	-5.8	16.9*	-11.3
Cc1ccc(C(=O)C2=C(O)C(=O)N(CCCn3ccnc3)C2c2ccc(OC(C)C)cc2)o1 (stereo not given)	-8.7	-17.9	-8.6	15.3*	-4.1
COC(=O)/C(=C\c1c[nH]c2ccccc12)NC(C)=O	2.2	-3.6	2.9	15.8*	-12.0
CCn1c(=O)c([N+](=O)[O-])c(N2CCSCC2)c2ccccc21	1.1	-0.2	-2.5	0.9	-9.4
COc1ccc(F)cc1S(=O)(=O)NCC(=O)NCc1cc(=O)n(C)c(=O)n1C	2.0	-7.0	-14.0	-0.4	-2.3
COc1cc(NC(C)CCCN)c2ncccc2c1 (stereo not given)	4.9	6.2	-3.0	16.2*	3.2
COc1cccc(C(=O)Oc2cc3c4c(c2)C(C)=CC(C)(C)N4C(=O)C3=O)c1	5.0	3.7	7.1	17.4*	-6.5
CCc1nnc(NC(=O)C2Cc3ccccc3CN2S(=O)(=O)c2cccs2)s1 (stereo not given)	-3.3	15.3	59.2*	-1.1	0.8
Cc1c(C(=O)Nc2nc(-c3ccccn3)cs2)oc2ccccc12	1.7	-26.0	nt	16.1*	nt
CCc1cccc(C)c1NC(=O)CN(C)Cc1ccccc1F	3.0	6.1	-0.5	-4.5	-3.1
COC(=O)c1ccc(CSc2nnc(NC(=O)C3CC(=O)N(c4ccc5c(c4)OCCO5)C3)s2)cc1 (stereo not given)	2.7	2.9	23.5	15.3*	-4.7
CC(C)OC(=O)CC(=O)CSc1nc(-c2ccc(F)cc2)cc(-c2ccccc2)c1C#N	4.6	-6.3	-9.4	6.0	13.8
Cc1cccc(C(=O)OCC(=O)NN2C(=O)NC3(CCC(C)CC3)C2=O)c1O (stereo not given)	-2.2	-2.9	-0.3	-2.7	-0.8
CCOP(=O)(OCC)C(NC(=O)Nc1ccc(Cl)cc1)C(N)=O (stereo not given)	0.8	-4.8	-7.0	2.3	9.6
c1ccc(Oc2nc(-c3ccccn3)nc3ccccc23)cc1	0.7	0.6	3.4	15.9*	-2.2
COc1ccc(C(=O)CSc2nnc(NC(=O)C3CC(=O)N(c4ccccc4)C3)s2)cc1 (stereo not given)	2.0	-11.2	6.7	17.0*	22.8
CCC(/C=C1\Sc2ccc(OC)cc2N1CC)=C\c1sc2ccc(OC)cc2[n+]1CCCS(=O)(=O)[O-]	5.6	104.3*	-368.1	1.1	56.4*
Cc1ccc(-c2nc3ccccc3s2)cc1NC(=S)NC(=O)/C=C/c1ccco1	5.2	-9.0	51.7*	1.1	-5.7
c1coc(-c2nnc3sc(C4CCCCC4)nn23)c1	1.6	6.7	0.5	-2.7	-6.9
COc1ccc(-c2nc3ccc(C)cn3c2NCc2ccccc2)cc1SC1CCCCC1	3.5	12.8	4.8	17.4*	5.1
